The source made the active and inactive calls. The rule behind the calls is not given here.

The nature of assay [1]: Inhibition of beta-lactamase L1 (unknown origin) expressed in Escherichia coli BL21(DE3) using nitrocefin as substrate by measuring substrate hydrolysis preincubated for 30 mins by spectrophotometric analysis. The procedure, abridged:
(§1)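 Enzyme 0.2–0.8 nM in 25 mM HEPES pH 7.5 with 50 μM ZnCl2 final, pre-incubated 30 min at 21 °C with inhibitor (100 μM screen). Nitrocefin 100 μM final, read at 482 nm, 30 °C. Residual activity vs three uninhibited samples; Ki (1–100 μM inhibitor) from Hanes linearization, competitive model. Triplicate.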

Assay [2] is described as follows: Inhibition of beta-lactamase VIM4 (unknown origin) expressed in Escherichia coli BL21(DE3) using imipenem as substrate by measuring substrate hydrolysis by spectrophotometric analysis. In short, it runs like this: (§2)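 Purified enzyme (overproduced in E. coli BL21(DE3), pET-9a; ion-exchange and gel filtration), 1-70 nM final. Reporter substrate 150 μM imipenem, read at 300 nm, 30 °C, 50 mM HEPES pH 7.5. Single-point screen at 100 or 200 μM; Ki from v0/vi vs [I] (0.5–1,000 μM final) assuming competitive inhibition, or Dixon plot. Triplicate.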

A short description of assay [3]: Inhibition of beta-lactamase VIM2 (unknown origin) expressed in Escherichia coli BL21(DE3) using imipenem as substrate by measuring substrate hydrolysis at 100 uM by spectrophotometric analysis. The procedure, abridged: as §2
The nature of assay [4]: Inhibition of beta-lactamase NDM1 (unknown origin) expressed in Escherichia coli BL21(DE3) using cefotaxime/nitrocefin as substrate by measuring substrate hydrolysis at 100 uM by spectrophotometric analysis.
Assay [5] can be described thus: Inhibition of beta-lactamase VIM2 (unknown origin) expressed in Escherichia coli BL21(DE3) using imipenem as substrate by measuring substrate hydrolysis at 200 uM by spectrophotometric analysis. In short, it runs like this:
as §2

Assay [6] can be described thus: Inhibition of beta-lactamase IMP-1 (unknown origin) expressed in Escherichia coli BL21(DE3) using imipenem as substrate by measuring substrate hydrolysis by spectrophotometric analysis. In short, it runs like this: as §2
Assay [7] in a line: Inhibition of beta-lactamase VIM-4 (unknown origin) expressed in Escherichia coli LZ2310 assessed as potentiation of ampicillin antibacterial activity by measuring ampicillin induced diameter of inhibition zone at 40 uM incubated for 18 hrs by disk diffusion method (reference value: 6 mm). The procedure, abridged:
(§3)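 Efflux-deficient E. coli LZ2310 (NorE, MdfA, AcrA knocked out) carrying pLB-II with the cloned MBL gene. Mueller-Hinton, CLSI disk diffusion; antibiotic disks (30 µg cefoxitin for VIM-2, 10 µg ampicillin for VIM-4, 30 µg ceftazidime for NDM-1/IMP-1) loaded with inhibitor in DMSO (≤15 µL). Zone diameter after 18 h, 35 ± 1 °C; DMSO and 220 µg EDTA controls. Triplicate.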
Background: Agar diffusion results depend on both activity and mobility in agar.

Assay [8] in a line: Inhibition of beta-lactamase CphA (unknown origin) expressed in Escherichia coli BL21(DE3) using imipenem as substrate by measuring substrate hydrolysis by spectrophotometric analysis. In short, it runs like this:
(§4)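 Enzyme 0.2–0.8 nM in 15 mM cacodylate pH 6.5, no added zinc, pre-incubated 30 min at 21 °C with inhibitor (100 μM screen). Imipenem substrate added from 10 mM stock; hydrolysis at 300 nm, 30 °C. Residual activity vs three uninhibited samples; Ki (1–100 μM inhibitor) by Hanes linearization, competitive model. Triplicate.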

Assay [9] in a line: Inhibition of beta-lactamase IMP-1 (unknown origin) expressed in Escherichia coli BL21(DE3) using imipenem as substrate by measuring substrate hydrolysis at 100 uM by spectrophotometric analysis. The procedure, abridged: as §2
Assay [10] can be described thus: Inhibition of beta-lactamase VIM-2 (unknown origin) expressed in Escherichia coli LZ2310 assessed as potentiation of cefoxitin antibacterial activity by measuring cefoxitin induced diameter of inhibition zone at 40 uM incubated for 18 hrs by disk diffusion method (reference value: 14 mm). The procedure, abridged:
as §3

A short description of assay [11]: Inhibition of beta-lactamase VIM2 (unknown origin) expressed in Escherichia coli BL21(DE3) using imipenem as substrate by measuring substrate hydrolysis by spectrophotometric analysis. In short, it runs like this:
as §2

Assay [12] can be described thus: Inhibition of beta-lactamase CphA (unknown origin) expressed in Escherichia coli BL21(DE3) using imipenem as substrate by measuring substrate hydrolysis at 100 uM by spectrophotometric analysis. The procedure, abridged:
as §4

Assay [13] can be described thus: Inhibition of beta-lactamase L1 (unknown origin) expressed in Escherichia coli BL21(DE3) using nitrocefin as substrate by measuring substrate hydrolysis at 100 uM preincubated for 30 mins by spectrophotometric analysis. In short, it runs like this:
as §1

Assay [14] can be described thus: Inhibition of beta-lactamase NDM1 (unknown origin) expressed in Escherichia coli BL21(DE3) using cefotaxime/nitrocefin as substrate by measuring substrate hydrolysis at 200 uM by spectrophotometric analysis.
Assay [15] can be described thus: Inhibition of beta-lactamase VIM4 (unknown origin) expressed in Escherichia coli BL21(DE3) using imipenem as substrate by measuring substrate hydrolysis at 100 uM by spectrophotometric analysis. The procedure, abridged:
as §2

A short description of assay [16]: Inhibition of beta-lactamase VIM4 (unknown origin) expressed in Escherichia coli BL21(DE3) using imipenem as substrate by measuring substrate hydrolysis at 200 uM by spectrophotometric analysis. The procedure, abridged:
as §2

Assay [17] can be described thus: Inhibition of beta-lactamase NDM1 (unknown origin) expressed in Escherichia coli BL21(DE3) using cefotaxime/nitrocefin as substrate by measuring substrate hydrolysis by spectrophotometric analysis. The procedure, abridged: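 His-tagged enzyme from E. coli BL21(DE3) pET-15b, affinity-purified, 1-70 nM final. Reporter substrate 120 μM cefotaxime (260 nm) or 100 μM nitrocefin (482 nm), 30 °C, 50 mM HEPES pH 7.5. Inhibitor 0.5–1,000 μM final; competitive Ki from v0/vi vs [I] slope or Dixon plot. Triplicate.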

Assay [18] can be described thus: Inhibition of beta-lactamase IMP-1 (unknown origin) expressed in Escherichia coli BL21(DE3) using imipenem as substrate by measuring substrate hydrolysis at 200 uM by spectrophotometric analysis. The procedure, abridged: as §2

With `S=c1[nH]nc(CCc2ccccc2)n1/N=C/c1ccc(OCc2ccccc2)cc1`, the Ki (commonly a dissociation constant, usually derived from enzyme kinetics or from competition with a known ligand) in [1] stood at 32 µM; in assay [2], 2 µM; in assay [6] it was 9 µM; in [8], 1 µM. Also, the inhibition result in assay [3] and in [5] was “inactive” throughout. Besides, the inhibition (usually how much of the control response was suppressed) in assay [4] worked out at 30%. In addition, the inhibition zone (IZ) in assay [7] was 6 mm.

With `Cc1ccccc1-c1n[nH]c(=S)n1/N=C/c1cc(O)ccc1O`, the Ki in assay [2] came out at 1.6 µM; in assay [11] it was 11 µM. Further, the inhibition in assay [9] came out at 54%; in [4], 37%; in assay [12], 54%; in [13] it was 48%. For the same compound, the figures for the inhibition zone (IZ) in assay [10] and in [7] were 14 mm and 6 mm, respectively.

`O=C(O)c1ccccc1/C=N/n1c(Cc2ccccc2)n[nH]c1=S`: the inhibition stood at 48% in assay [9]; 60% in assay [14]; 57% in assay [15]; 51% in assay [12]; 59% in assay [13]. Also, in assay [10], the inhibition zone (IZ) came out at 14 mm. In [11], affinity was put at a Ki of 3.2 µM.

As to `Oc1ccc(/C=N/n2c(-c3cc(Cl)cc(Cl)c3)n[nH]c2=S)c(O)c1`, the inhibitory constant (Ki) is 4 µM in [2] and 3.8 µM in [11]. Moreover, the values for the inhibition in assay [9], in [4] and in assay [13] were 55%, 50% and 40%, respectively. In addition, the inhibition zone (IZ) in [10] is 14 mm.

For `Cc1ccccc1-c1n[nH]c(=S)n1/N=C/c1ccc(F)cc1`, the inhibition is 30% in [9], 60% in [14] and 30% in [13]. For the same compound, the inhibition result in [3], in assay [5], in [15] and in [16] was “inactive” each time.

With `COc1cc(O)ccc1/C=N/n1c(-c2ccccc2C)n[nH]c1=S`, the Ki in assay [17] was 120 µM; in assay [1], 6 µM; in assay [2], 2.4 µM; in assay [11] it was 10 µM; in assay [8], 4 µM. Besides, the inhibition result in [9] and in assay [18] was “inactive” throughout. Further, the inhibition zone (IZ) in assay [10] is 14 mm; in assay [7] it was 7 mm.

The compound `Cc1ccccc1-c1n[nH]c(=S)n1/N=C/c1ccc([N+](=O)[O-])cc1` showed a Ki in [2] of 1.4 µM. The inhibition came out at 43% in assay [9], 59% in assay [12] and 56% in assay [13]. The inhibition entry in assay [3], in [4], in [5] and in assay [14] was “inactive” throughout. Also, the inhibition zone (IZ) in assay [7] was found to be 6 mm.

Turning to `O=C(O)c1ccccc1/C=N/n1c(-c2cc(O)ccc2O)n[nH]c1=S`, the Ki is 79 µM in assay [17]; 38 µM in assay [1]; 0.2 µM in [2]; 0.6 µM in [11]; 52 µM in assay [8]. The inhibition entry in assay [9] and in assay [18] was “inactive” throughout. Moreover, the inhibition zone (IZ) in assay [10] amounted to 14 mm; in [7] it was 6 mm.

For `Oc1ccc(/C=N/n2c(CCc3ccccc3)n[nH]c2=S)c(O)c1`, the inhibition constant Ki in assay [17] came to 168 µM; in assay [11], 9 µM; in [8], 6 µM. For the same compound, the figures for the inhibition in assay [9], in assay [15] and in assay [13] were 45%, 54% and 51%, respectively. The inhibition zone (IZ) in assay [10] was found to be 14 mm.

Regarding `Oc1ccc(/C=N/n2c(-c3ccccc3)n[nH]c2=S)c(O)c1`, the Ki was determined as 1.7 µM in assay [2] and 26 µM in assay [8]. The inhibition in assay [9] stood at 54%; in assay [13], 46%. For the same compound, the inhibition zone (IZ) in assay [10] came to 14 mm; in [7] it was 6 mm.

The values above are taken from ChEMBL document CHEMBL4706580, “4-Amino-1,2,4-triazole-3-thione-derived Schiff bases as metallo-β-lactamase inhibitors” (Eur J Med Chem, 2020).
